Hits are enriched below; roughly 2.3% of the tested compounds scored in any of these assays.
KLF5 inh – suppresses KLF5 promoter-driven expression | DLD-1 KLF5 promoter-luciferase reporter, luminescence | inhibition, % at 5 µM | 290,000 compounds, 0.23% hits | AID 1700;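 active = inhibition above a per-plate limit of that plate's mean compound inhibition plus 3 SD, cut at about 60% in these data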;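 also: 0% = DMSO wells and 100% = LY294002 at 200 µM; higher means less KLF5 promoter-driven luciferase light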
Beta cell apopt – blocks beta cell apoptosis | INS-1E cytokine-induced death, ATP luminescence, 48 h; percent of positive-control rescue, neutral wells zero | protection from apoptosis, % (concentration not given with the values) | 300,000 compounds, 0.8% hits;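 active = Every replicate reaches about 75%, or at least half do and their mean reaches it too, limit read from the data; inconclusive = At least half of replicates reach the limit but their mean does not; inactive = Under half of replicates reach the limit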;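 also: 0% = cytokine-treated negative control wells and 100% = positive control rescue; higher means more ATP so stronger rescue from cytokine killing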
A1 inh – inhibitors of the anti-apoptotic protein A1, read as caspase activation. caspase activation, % (test concentration not listed). MEF A1-2A-BIM cells, Caspase-Glo 3/7 luminescence, 3 h; percent of clofoctol response, vehicle zero. 330,000 compounds, 0.066% hits. AID 2462;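 active = over half of replicate activation scores above 10%, or exactly half above 10 with the replicate mean above 10; inconclusive = replicate mean below 10 yet half the replicates above 10; inactive = over half of replicates below 10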
T cruzi inh – T. cruzi replication inhibition. 300,000 compounds, 1.4% hits. T. cruzi beta-gal in NIH3T3, luminescence, 90 h. AID 1885. inhibition, % (concentration not given with the values);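 active = mean inhibition across valid replicates above about 55%, limit read from the data; inconclusive = mean below that limit but half or more replicates reach it; inactive = mean below it, under half of replicates reach it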;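 also: signal also drops with host cell toxicity which is not excluded here; 0% = plate median of DMSO wells and 100% = zero luminescence signal; higher percent means less beta-gal luminescence so fewer parasites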
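System: NIH/3T3 fibroblasts plus reporter T. cruzi. Medium: DMEM plus 2% FBS. Probe or stimulus: 5000 reporter trypomastigotes per well. Compound: single 50 nL compound addition per well in DMSO. Incubation: co-culture of at least 90 h after 3 h attachment. Detection: GalScreen β-gal luminescence, detergent lysis, 60 min. Evaluation: parasite load inhibition, %.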
HIF act – HIF pathway transcriptional activation; U2OS HRE-luciferase reporter, luminescence; normalized: DMSO 0%, desferrioxamine 100%; activation, % at 7.5 µM (by protocol); 300,000 compounds, 0.32% hits; AID 1910;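 active = mean activation of at least 10% of the iron chelator positive control signal, with at least half of replicates also reaching 10%; inconclusive = mean and replicate majority disagree about reaching 10%; inactive = mean and most replicates under 10%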
An asterisk follows results filed as active; ? = inconclusive; . = not tested or not shown.

SMILES	KLF5 inh	Beta cell apopt	A1 inh	T cruzi inh	HIF act
CC(=O)N1c2ccc(S(=O)(=O)N3CCC(C(=O)N4CCN(c5cccc(C(F)(F)F)c5)CC4)CC3)cc2CC1C (centres undefined)	-9	92*	-1	31	.
CC1CCN(c2c([N+](=O)[O-])nn(-c3ccc4c(c3)OCCO4)[n+]2[O-])CC1	-47	.	0	62*	0
CC(C)Cc1ccc(CN2CCC(n3nccc3NC(=O)C3CCCC3)CC2)cc1	-20	-2	2	59*	0
Nc1nonc1-n1nnc(C(=O)N/N=C/c2cc(Cl)ccc2O)c1CN1CCCCCC1	.	91*	0	56*	2
Cc1ccccc1OCc1n(CC(=O)OC2CC(C)CCC2C(C)C)c2ccccc2[n+]1C (centres undefined)	-12	114*	0	65*	-1
CC(=O)N(c1ccccc1C)C1CCCC1	-55	2	0	-4	0
CC(C)[C@H](NC(=O)c1ccccc1Cl)C(=O)OCC(=O)NCc1ccc2c(c1)OCO2	.	-3	-1	.	.
Cc1cccc2sc(N(CCN(C)C)C(=O)/C=C/c3cccs3)nc12	-41	15	0	22	-1
CC1(C)O[C@@H]2[C@H](O1)[C@@H](COS(=O)(=O)O)O[C@H]2n1cc(Br)c(=O)[nH]c1=O	.	-10	0	.	.
CC(C)(C)c1csc(NC(=O)c2ccccc2O)n1	-118	12	-2	-8	-1
O=C(Nc1ccc2c(c1)OCCO2)c1ccccc1F	-107	1	-7	-16	-2
CCN(c1ccccc1)S(=O)(=O)c1ccc(OC)c(NC(=O)CNCCc2ccccc2)c1	-18	45	-1	58*	0
CCCCCCC(=O)Nc1ccc(C(=O)N/N=C/c2cccnc2)cc1	7	-2	0	-1	0
Cc1cccnc1NC(=O)c1ccc2c(c1)OCCO2	.	-4	0	1	2
Cc1cc(Br)ccc1NC(=O)CNC(=O)Cc1ccc(S(=O)(=O)N2CCOCC2)s1	.	1	0	4	0
Cn1nc([N+](=O)[O-])nc1Sc1cccc2cccnc12	-13	94*	0	65*	1
Cc1ccc(C)c(Nc2c([N+](=O)[O-])cc(C(=O)N3CC(=O)Nc4ccccc43)cc2[N+](=O)[O-])c1	-2	10	0	66*	-1
Clc1ccc2nnnc(-c3ccccc3)c2c1	-14	99*	0	21	-2
COc1ccc(O)c(/C=N/NC(=S)Nc2cccc(S(=O)(=O)N(C)C)c2)c1	12	65	0	9	42*
COc1cccc(/C=N\NC(=O)c2ccc(Cn3cc(Br)c([N+](=O)[O-])n3)o2)c1O	40	96*	0	64*	18*
COc1ccc(-c2cn(Cc3ccc(C(N)=O)cc3)c(CCN)n2)cc1	.	2	-1	.	.
CC(Oc1ccc(Br)cc1)C(=O)NC1CCN(Cc2ccccc2)CC1 (centres undefined)	.	-1	-1	58*	0
Cc1nn(-c2ccccc2)c(C)c1NC(=O)COC(=O)Cc1ccccc1F	.	-5	0	-4	0
COc1ccc(-c2csc3ncnc(N4CCN(S(=O)(=O)c5cccc(Br)c5)CC4)c23)cc1	.	.	0	62*	1
Cc1ccc(Cn2nc(C)c(NC(=O)CSc3nc4c(c(C(F)(F)F)n3)CCc3ccccc3-4)c2C)cc1	9	46	0	21	0
SMILES	KLF5 inh	Beta cell apopt	A1 inh	T cruzi inh	HIF act
CC1CN(c2nc3ccccc3nc2C(C#N)C(=O)OC2CCCCC2)CC(C)O1 (centres undefined)	-26	33	-1	63*	0
CN(C)c1ccc(CNCCC(Cc2ccccc2)c2ccco2)cc1 (centres undefined)	12	30	0	61*	0
NS(=O)(=O)c1ccc(NC(=O)/C=C/c2cn(-c3ccccc3)nc2-c2cccc(Cl)c2)cc1	-9	5	-1	7	-2
CCCCNC1=CC(=O)C(=O)c2ccccc21	-12	99*	1	39	0
O=c1c2ccccc2sn1-c1ccccc1	-39	26	-8	65*	-3
Cc1cc2ncn(/N=C/c3ccc([N+](=O)[O-])s3)c2cc1C	-26	50	0	38	-1
CCCNC(=O)C(Cc1ccc(I)cc1)NC(=O)C1CC1 (centres undefined)	.	-4	1	.	.
CC(=O)c1ccc(N2CCN(C(=O)C3CCN(S(=O)(=O)c4ccc5c(c4)CC(C)N5C(C)=O)CC3)CC2)cc1 (centres undefined)	-18	6	0	17	0
CCOCCCn1c(=N)c(C(=O)NCc2ccc3c(c2)OCO3)cc2c(=O)n3ccccc3nc21	-8	.	.	60*	0
CN(C)CCCN(C(=O)c1cc2cc([N+](=O)[O-])ccc2s1)c1nc2cc3c(cc2s1)OCCO3	.	.	8.4*	63*	-4
COc1ccccc1NC(=O)C1CCCN(c2cnccn2)C1 (centres undefined)	-14	.	.	13	0
COC(=O)c1ccc(CNC(=O)COC(=O)c2cc(Cl)ccc2O)cc1	.	3	-1	.	.
O=C(N/N=C\c1c(O)ccc2ccccc12)c1ccc(Cn2cccn2)o1	15	79*	0	14	38*
COc1ccc(C(=O)OCC(=O)NCCc2ccc(F)cc2)cc1S(=O)(=O)N1CCOCC1	.	0	-1	.	.
CC(C)(C)c1ccc(Cn2nnc3c(=O)[nH]c(C4CCCN(C(=O)c5cccs5)C4)nc32)cc1 (centres undefined)	-8	-3	0	32	1
Cc1cc(C(C)(C)C)cc(C)c1C[n+]1ccc2ccccc2c1	-21	111*	-1	44	0
CN(CC1CCCO1)S(=O)(=O)c1ccc(C(=O)Nc2nc(-c3ccccn3)cs2)cc1 (centres undefined)	56	104*	-1	.	.
COc1cc(/C=N/NC(=O)c2cccnc2)ccc1OC(=O)c1cc(OC)c(OC)c(OC)c1	-11	109*	1	0	-1
O=C(CNC(=S)N(Cc1ccccc1)Cc1cccnc1)NC1CCCCC1	11	2	1	64*	-1
COc1ccc(Sc2nnc(Cc3ccccc3)c3ccccc23)cc1	-15	-7	-1	46	1
O=C(Nc1ncccc1O)c1ccc2c(c1)OCO2	.	-1	-4	-17	9.7*
CC(C)(C)c1ccc(C(=O)N2CCN(C(=O)c3ccco3)CC2)cc1	1	.	1	-10	0
Cc1ccc(S(=O)(=O)NCCNC(=O)CN2CCOCC2)cc1	-5	.	-1	-6	0
O=C(CSc1nc(Nc2ccccc2)nc(N2CCOCC2)n1)Nc1cccc([N+](=O)[O-])c1	-2	17	1	46	0
N#CCCN(Cc1cccnc1)C(=S)Nc1ccccc1Cl	2	.	.	.	.

Compound activity: PubChem, several laboratories
